Measured values reported in ChEMBL document CHEMBL1926586, “A new class of antimalarial dioxanes obtained through a simple two-step synthetic approach: rational design and structure-activity relationship studies” (J Med Chem, 2011).

Tested on: not listed separately
Assay: Cytotoxicity against human HMEC1 cells after 72 hrs by MTT assay
Assay type: cell-based
Conditions: HMEC-1, 72 h

Row | Structure (SMILES) | IC50
1 | CCCC[C@@]1(OC)OOC(C)(C)C[C@@H]1C(=O)OC (mixture of isomers) | > 384 µM
2 | CCCC[C@@]1(C)C[C@H](C(=O)OC)[C@](CCCC)(OC)OO1 (mixture of isomers) | 167 µM
3 | CCCCC1(CCCC)C[C@H](C(=O)OC)[C@@](C)(OC)OO1 (mixture of isomers) | 98.3 µM
4 | CCCCC1(CCCC)C[C@H](C(=O)OC)[C@](CCCC)(OC)OO1 (mixture of isomers) | 108 µM

Tested on: Plasmodium falciparum
Assay: Antimalarial activity against chloroquine-sensitive Plasmodium falciparum D10 infected in human type A-positive red blood cells assessed as parasite lactate dehydrogenase activity after 72 hrs by spectrophotometric analysis
Assay type: functional, organism-based
Conditions: D10, 72 h
Method in brief: (§1)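 Parasites were cultured in human type A-positive red blood cells at 5% hematocrit. Medium was RPMI 1640 with 1% AlbuMax, 0.01% hypoxanthine, 20 mM Hepes and 2 mM glutamine. Cultures were held at 37 °C under 1% O2, 5% CO2, 94% N2. Compounds were dissolved in water or DMSO, then diluted in medium. Values are mean ± SD of three experiments in duplicate.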

Row | Structure (SMILES) | IC50
5 | COC(=O)[C@H]1CC(C)(C)OO[C@@]1(C)OC (mixture of isomers) | > 30 µM
6 | CC[C@@]1(OC)OOC(C)(C)C[C@@H]1C(=O)OC (mixture of isomers) | > 30 µM
7 | CCCC[C@@]1(OC)OOC(C)(C)C[C@@H]1C(=O)OC (mixture of isomers) | 3.7 µM
8 | CCCC[C@]1(OC)OOC(C)(C)C[C@@H]1C(=O)OC (mixture of isomers) | > 30 µM
9 | CCCC[C@]1(C)C[C@H](C(=O)OC)[C@](C)(OC)OO1 (mixture of isomers) | 8.5 µM
10 | CCCC[C@@]1(C)C[C@H](C(=O)OC)[C@](C)(OC)OO1 (mixture of isomers) | 12.6 µM
11 | CCCC[C@]1(C)C[C@H](C(=O)OC)[C@@](C)(OC)OO1 (mixture of isomers) | 17.7 µM
12 | CCCC[C@@]1(C)C[C@H](C(=O)OC)[C@@](C)(OC)OO1 (mixture of isomers) | 17.7 µM
13 | CCCC[C@]1(C)C[C@H](C(=O)OC)[C@](CCCC)(OC)OO1 (mixture of isomers) | 4.2 µM
14 | CCCC[C@@]1(C)C[C@H](C(=O)OC)[C@](CCCC)(OC)OO1 (mixture of isomers) | 2.6 µM
15 | CCCC[C@]1(C)C[C@H](C(=O)OC)[C@@](CCCC)(OC)OO1 (mixture of isomers) | 12.3 µM
16 | CCCCC1(CCCC)C[C@H](C(=O)OC)[C@](C)(OC)OO1 (mixture of isomers) | 7.4 µM
17 | CCCCC1(CCCC)C[C@H](C(=O)OC)[C@@](C)(OC)OO1 (mixture of isomers) | 2.6 µM
18 | CCCCC1(CCCC)C[C@H](C(=O)OC)[C@](CCCC)(OC)OO1 (mixture of isomers) | 2.9 µM
19 | CCCCC1(CCCC)C[C@H](C(=O)OC)[C@@](CCCC)(OC)OO1 (racemic) | 2.3 µM
20 | CC/C=C/[C@H](CC)C[C@@]1(C)C[C@@H](CC)[C@@H](CC(=O)OC)OO1 [PLAKORTIN] | 0.9 µM

Tested on: Plasmodium falciparum
Assay: Antimalarial activity against chloroquine-resistant Plasmodium falciparum W2 infected in human type A-positive red blood cells assessed as parasite lactate dehydrogenase activity after 72 hrs by spectrophotometric analysis
Assay type: functional, organism-based
Conditions: W2, 72 h
Method in brief: as §1

Row | Structure (SMILES) | IC50
21 | COC(=O)[C@H]1CC(C)(C)OO[C@@]1(C)OC (mixture of isomers) | > 30 µM
22 | CC[C@@]1(OC)OOC(C)(C)C[C@@H]1C(=O)OC (mixture of isomers) | > 30 µM
23 | CCCC[C@@]1(OC)OOC(C)(C)C[C@@H]1C(=O)OC (mixture of isomers) | 1.5 µM
24 | CCCC[C@]1(OC)OOC(C)(C)C[C@@H]1C(=O)OC (mixture of isomers) | > 30 µM
25 | CCCC[C@]1(C)C[C@H](C(=O)OC)[C@](C)(OC)OO1 (mixture of isomers) | 4.9 µM
26 | CCCC[C@@]1(C)C[C@H](C(=O)OC)[C@](C)(OC)OO1 (mixture of isomers) | 11.8 µM
27 | CCCC[C@]1(C)C[C@H](C(=O)OC)[C@@](C)(OC)OO1 (mixture of isomers) | 8.4 µM
28 | CCCC[C@@]1(C)C[C@H](C(=O)OC)[C@@](C)(OC)OO1 (mixture of isomers) | 6.4 µM
29 | CCCC[C@]1(C)C[C@H](C(=O)OC)[C@](CCCC)(OC)OO1 (mixture of isomers) | 1.5 µM
30 | CCCC[C@@]1(C)C[C@H](C(=O)OC)[C@](CCCC)(OC)OO1 (mixture of isomers) | 1.3 µM
31 | CCCC[C@]1(C)C[C@H](C(=O)OC)[C@@](CCCC)(OC)OO1 (mixture of isomers) | 5 µM
32 | CCCCC1(CCCC)C[C@H](C(=O)OC)[C@](C)(OC)OO1 (mixture of isomers) | 2.5 µM
33 | CCCCC1(CCCC)C[C@H](C(=O)OC)[C@@](C)(OC)OO1 (mixture of isomers) | 0.8 µM
34 | CCCCC1(CCCC)C[C@H](C(=O)OC)[C@](CCCC)(OC)OO1 (mixture of isomers) | 1.2 µM
35 | CCCCC1(CCCC)C[C@H](C(=O)OC)[C@@](CCCC)(OC)OO1 (racemic) | 1.2 µM
36 | CC/C=C/[C@H](CC)C[C@@]1(C)C[C@@H](CC)[C@@H](CC(=O)OC)OO1 [PLAKORTIN] | 0.4 µM

Tested on: not listed separately
Assay: Therapeutic index, ratio of IC50 for human HMEC1 cells to IC50 for chloroquine-resistant Plasmodium falciparum W2
Assay type: cell-based
Conditions: read-out: Ratio IC50

Row | Structure (SMILES) | selectivity ratio
37 | CCCC[C@@]1(OC)OOC(C)(C)C[C@@H]1C(=O)OC (mixture of isomers) | 90
38 | CCCC[C@@]1(C)C[C@H](C(=O)OC)[C@](CCCC)(OC)OO1 (mixture of isomers) | 90
39 | CCCCC1(CCCC)C[C@H](C(=O)OC)[C@@](C)(OC)OO1 (mixture of isomers) | 90
40 | CCCCC1(CCCC)C[C@H](C(=O)OC)[C@](CCCC)(OC)OO1 (mixture of isomers) | 90
